Experimental findings from ChEMBL document CHEMBL1135426, “Synthesis, receptor potency, and selectivity of halogenated diphenylpiperidines as serotonin 5-HT2A ligands for PET or SPECT brain imaging” (J Med Chem, 2002) are described below.

In experiment [1] the target is 5-hydroxytryptamine receptor 2A (Homo sapiens, UniProt P28223). In words: Tested on genetically transfected COS7 cell membranes selectively expressing human 5-hydroxytryptamine 2A receptor, using [3H]ketanserin as radioligand. In kind it is cell-based, COS-7. In a few lines: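 Membranes of transfected COS-7 cells expressing human 5-HT2A, with 1.0 nM [3H]ketanserin, room temperature, 60 min. 10 µM altanserin as blank. Filtration and scintillation counting. Competition curves over ≥6 concentrations yield IC50 ± SE. Ki obtained by Cheng-Prusoff from the radioligand apparent Kd.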

Experiment [2] deals with 5-hydroxytryptamine receptor 7 (Homo sapiens, UniProt P34969). In words: Tested on cell membranes from transfected cells selectively expressing human 5-hydroxytryptamine 7 receptor incubated with 1 nM [3H]LSD. The essentials:
(§1)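 Membranes (1-10 µg protein) from transfected cells expressing human 5-HT6 or 5-HT7, incubated with 1 nM [3H]LSD, room temperature, 90 min, in the dark. 10 µM clozapine as blank. Filter harvest and tritium counting. IC50 from multi-concentration competition, converted to Ki via Cheng-Prusoff.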

Experiment [3] concerns the target D(2) dopamine receptor (Rattus norvegicus, UniProt P61169). In words: Binding affinity (Ki) at Dopamine receptor D2 using rat caudate cells with nemonapride (0.075 nM) as a radioligand and […] as a blank agent. The essentials: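 Rat caudate-putamen homogenate incubated with 75 pM [3H]nemonapride at 30 °C for 90 min. Nonspecific binding defined with 10 µM haloperidol. Bound radioactivity collected on glass fiber filters and counted. IC50 ± SE from ≥6-concentration inhibition curves, converted to Ki by Cheng-Prusoff using the radioligand Kd.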

In experiment [4] the target is T1, 5-hydroxytryptamine receptor 2C (Homo sapiens, UniProt P28335).
T1 sequence (P28335 whole entry): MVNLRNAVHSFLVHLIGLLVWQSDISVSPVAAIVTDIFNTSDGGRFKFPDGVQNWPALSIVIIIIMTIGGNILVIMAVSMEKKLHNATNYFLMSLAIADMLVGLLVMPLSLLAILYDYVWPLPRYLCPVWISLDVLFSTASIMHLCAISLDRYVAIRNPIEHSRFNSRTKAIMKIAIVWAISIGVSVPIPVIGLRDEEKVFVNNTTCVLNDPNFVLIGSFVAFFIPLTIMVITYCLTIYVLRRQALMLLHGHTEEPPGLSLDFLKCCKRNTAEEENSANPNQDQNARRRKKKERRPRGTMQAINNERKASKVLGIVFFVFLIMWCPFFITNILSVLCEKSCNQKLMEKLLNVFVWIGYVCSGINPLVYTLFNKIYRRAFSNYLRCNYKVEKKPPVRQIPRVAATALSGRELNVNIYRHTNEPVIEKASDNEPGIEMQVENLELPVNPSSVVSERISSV
In words: Tested on transfected cell membranes selectively expressing human 5-hydroxytryptamine 2C receptor using [3H]mesulergine. The essentials:
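Transfected cell membranes expressing human 5-HT2C, incubated with 0.80 nM [3H]mesulergine at room temperature for 60 min. Nonspecific binding with 10 µM clozapine. Filtration and scintillation counting. IC50 ± SE from concentration-inhibition curves, converted to Ki by Cheng-Prusoff using the radioligand Kd.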

Experiment [5] addresses 5-hydroxytryptamine receptor 6 (Homo sapiens, UniProt P50406). In words: Tested on cell membranes from transfected cells selectively expressing human 5-hydroxytryptamine 6 receptor incubated with 1 nM [3H]LSD. The essentials:
as §1

Experiment [6] deals with T2, Adrenergic receptor alpha-2 (Rattus norvegicus, UniProt P22086+P19328+P22909).
T2 sequence (P22086 whole entry): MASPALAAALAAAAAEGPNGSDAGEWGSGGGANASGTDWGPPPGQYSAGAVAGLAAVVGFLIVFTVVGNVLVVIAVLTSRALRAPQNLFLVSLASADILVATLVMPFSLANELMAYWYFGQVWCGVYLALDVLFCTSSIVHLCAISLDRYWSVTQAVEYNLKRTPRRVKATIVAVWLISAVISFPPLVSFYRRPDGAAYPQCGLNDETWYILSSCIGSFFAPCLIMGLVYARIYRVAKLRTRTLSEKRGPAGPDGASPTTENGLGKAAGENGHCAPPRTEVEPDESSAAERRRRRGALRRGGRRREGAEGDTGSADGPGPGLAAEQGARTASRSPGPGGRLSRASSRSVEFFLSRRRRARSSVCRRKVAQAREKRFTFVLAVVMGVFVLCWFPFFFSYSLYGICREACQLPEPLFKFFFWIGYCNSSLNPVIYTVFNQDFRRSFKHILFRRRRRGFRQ
T2 sequence (P19328 whole entry): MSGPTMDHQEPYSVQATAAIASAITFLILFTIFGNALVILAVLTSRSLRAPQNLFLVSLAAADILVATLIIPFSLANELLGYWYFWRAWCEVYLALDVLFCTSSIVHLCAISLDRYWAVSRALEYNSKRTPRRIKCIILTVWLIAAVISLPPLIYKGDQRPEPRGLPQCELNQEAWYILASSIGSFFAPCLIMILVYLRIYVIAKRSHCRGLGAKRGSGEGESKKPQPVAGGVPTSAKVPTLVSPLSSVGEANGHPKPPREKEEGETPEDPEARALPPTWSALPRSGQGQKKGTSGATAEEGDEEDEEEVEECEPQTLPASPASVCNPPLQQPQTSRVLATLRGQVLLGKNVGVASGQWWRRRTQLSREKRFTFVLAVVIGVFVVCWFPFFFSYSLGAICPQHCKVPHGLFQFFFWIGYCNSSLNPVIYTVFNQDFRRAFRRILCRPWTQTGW
T2 sequence (P22909 whole entry): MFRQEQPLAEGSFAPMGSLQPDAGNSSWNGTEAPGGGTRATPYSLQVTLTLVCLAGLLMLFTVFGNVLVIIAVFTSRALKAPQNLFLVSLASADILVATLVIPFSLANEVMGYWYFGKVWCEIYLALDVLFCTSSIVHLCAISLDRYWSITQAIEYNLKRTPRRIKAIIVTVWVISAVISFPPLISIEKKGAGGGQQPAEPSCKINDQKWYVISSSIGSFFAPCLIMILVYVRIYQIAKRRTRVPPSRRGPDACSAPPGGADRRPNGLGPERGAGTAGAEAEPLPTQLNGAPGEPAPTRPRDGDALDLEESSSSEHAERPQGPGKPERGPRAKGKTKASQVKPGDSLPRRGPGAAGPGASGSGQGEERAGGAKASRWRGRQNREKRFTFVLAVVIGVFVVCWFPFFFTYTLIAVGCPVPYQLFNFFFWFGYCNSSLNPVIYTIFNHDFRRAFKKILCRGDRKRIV
The experiment in a line: Binding affinity (Ki) at Alpha-2 adrenergic receptor homogenates of whole rat brain were incubated [3H]MK-912 for 80 min at room temperature, using […] as the blank agent. In kind it is tissue-based. In a few lines: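 Whole rat brain homogenate (minus cerebellum) with 1.0 nM [3H]MK-912, 80 min at room temperature. 10 µM phentolamine defines nonspecific binding. Filter harvest and scintillation counting. Concentration-inhibition curves (≥6 concentrations) give IC50 ± SE, converted to Ki via Cheng-Prusoff with the radioligand's apparent Kd.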

Structures are written as SMILES.

5-hydroxytryptamine receptor 7, sequence (P34969 whole entry): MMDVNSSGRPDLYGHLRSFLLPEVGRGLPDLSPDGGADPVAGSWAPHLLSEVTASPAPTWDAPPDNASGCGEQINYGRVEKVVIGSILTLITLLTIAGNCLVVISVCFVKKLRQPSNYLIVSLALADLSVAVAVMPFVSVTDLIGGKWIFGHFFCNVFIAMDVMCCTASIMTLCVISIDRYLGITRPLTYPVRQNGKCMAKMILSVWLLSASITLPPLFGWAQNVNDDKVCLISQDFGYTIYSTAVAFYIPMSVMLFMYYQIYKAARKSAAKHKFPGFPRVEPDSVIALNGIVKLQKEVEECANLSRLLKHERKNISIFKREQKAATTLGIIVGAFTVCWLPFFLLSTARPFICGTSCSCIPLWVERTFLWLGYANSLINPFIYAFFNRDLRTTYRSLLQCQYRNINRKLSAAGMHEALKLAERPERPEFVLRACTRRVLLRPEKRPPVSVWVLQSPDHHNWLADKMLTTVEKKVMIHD
5-hydroxytryptamine receptor 2A, sequence (P28223 whole entry): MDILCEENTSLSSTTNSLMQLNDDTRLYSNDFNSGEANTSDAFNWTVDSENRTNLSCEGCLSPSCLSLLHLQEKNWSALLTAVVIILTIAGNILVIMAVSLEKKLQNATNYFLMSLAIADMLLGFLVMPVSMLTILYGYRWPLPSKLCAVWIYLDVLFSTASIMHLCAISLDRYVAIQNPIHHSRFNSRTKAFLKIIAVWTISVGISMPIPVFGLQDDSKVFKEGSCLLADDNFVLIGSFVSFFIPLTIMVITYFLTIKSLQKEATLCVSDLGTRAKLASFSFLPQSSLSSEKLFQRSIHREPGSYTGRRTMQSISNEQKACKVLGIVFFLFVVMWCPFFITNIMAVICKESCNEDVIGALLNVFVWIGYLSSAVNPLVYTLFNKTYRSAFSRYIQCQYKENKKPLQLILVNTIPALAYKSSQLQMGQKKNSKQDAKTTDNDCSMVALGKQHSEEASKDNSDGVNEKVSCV
5-hydroxytryptamine receptor 6, sequence (P50406 whole entry): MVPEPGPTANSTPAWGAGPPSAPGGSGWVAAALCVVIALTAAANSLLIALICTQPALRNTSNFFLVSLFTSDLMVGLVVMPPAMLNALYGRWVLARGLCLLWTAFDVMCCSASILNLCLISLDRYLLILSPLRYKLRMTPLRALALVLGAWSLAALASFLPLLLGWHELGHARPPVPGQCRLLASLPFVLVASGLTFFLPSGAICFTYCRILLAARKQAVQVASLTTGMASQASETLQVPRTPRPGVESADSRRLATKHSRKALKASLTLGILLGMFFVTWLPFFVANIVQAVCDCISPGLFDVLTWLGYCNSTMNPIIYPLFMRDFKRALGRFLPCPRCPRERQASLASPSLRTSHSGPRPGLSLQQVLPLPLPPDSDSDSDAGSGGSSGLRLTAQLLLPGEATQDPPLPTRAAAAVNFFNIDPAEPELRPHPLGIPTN
D(2) dopamine receptor, sequence (P61169 whole entry): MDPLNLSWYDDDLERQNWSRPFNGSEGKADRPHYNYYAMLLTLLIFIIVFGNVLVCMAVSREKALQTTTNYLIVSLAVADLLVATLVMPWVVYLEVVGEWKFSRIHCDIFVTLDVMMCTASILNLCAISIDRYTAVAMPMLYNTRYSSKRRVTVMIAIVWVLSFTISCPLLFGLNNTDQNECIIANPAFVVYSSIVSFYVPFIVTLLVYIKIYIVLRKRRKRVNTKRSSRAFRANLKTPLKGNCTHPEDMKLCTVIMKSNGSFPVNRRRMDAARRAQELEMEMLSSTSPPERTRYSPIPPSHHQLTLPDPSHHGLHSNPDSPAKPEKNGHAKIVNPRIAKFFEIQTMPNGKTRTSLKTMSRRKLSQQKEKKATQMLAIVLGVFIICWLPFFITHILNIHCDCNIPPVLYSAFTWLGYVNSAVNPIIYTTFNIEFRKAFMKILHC

Regarding `O=C(c1ccc(F)cc1)C1CCN(CCc2cccc(I)c2)CC1`, the Ki in experiment [1] came to 0.51 nM; in experiment [2], 8.76 nM; in experiment [3], 51.8 nM; in experiment [4], 16.6 nM; in experiment [5], 48.9 nM; in experiment [6], 244 nM.
`OC(c1ccc(F)cc1)C1CCN(CCc2ccc(F)cc2)CC1` (stereo unspecified): the Ki in experiment [1] is 1.63 nM; in experiment [2] it was 1340 nM; in experiment [3], more than 10000 nM; in experiment [4], 503 nM; in experiment [5] it was more than 10000 nM; in experiment [6], 1032 nM.
For the compound `O=C(c1ccc(F)cc1)C1CCN(CCc2ccc(I)cc2)CC1`, the Ki in experiment [1] turned out to be 3.62 nM; in experiment [2], 7.32 nM; in experiment [3], 176 nM; in experiment [4], 144 nM; in experiment [5] it was 300 nM; in experiment [6] it was 381 nM.
With `O=C(c1ccc(F)cc1)C1CCN(CCc2ccccc2I)CC1`, the Ki in experiment [1] was found to be 1.95 nM; in experiment [2], 3.68 nM; in experiment [3] it was 1.3 nM; in experiment [4], 35.5 nM; in experiment [5], 138 nM; in experiment [6], 140 nM.
On to `OC(c1ccc(F)cc1)C1CCN(CCc2ccccc2I)CC1` (stereo unspecified), for which the Ki in experiment [1] is 0.91 nM; in experiment [2] it was 101 nM; in experiment [3], more than 10000 nM; in experiment [4] it was 28.6 nM; in experiment [5] it was 430 nM; in experiment [6], 813 nM.
For the compound `O=C(c1ccc(F)cc1)C1CCN(CCc2ccc(F)cc2)CC1`, the Ki in experiment [1] amounted to 9.54 nM; in experiment [2] it was 63 nM; in experiment [3] it was 453 nM; in experiment [4] it was 493 nM; in experiment [5], 3000 nM; in experiment [6], 614 nM.

In general, Ki refers to a dissociation constant, usually derived from enzyme kinetics or from competition with a known ligand. Lower therefore signals tighter binding.
